The text below walks through data of ChEMBL document CHEMBL1681705, “Optimisation of ITK inhibitors through successive iterative design cycles” (Bioorg Med Chem Lett, 2011).

In assay [1] the target is Tyrosine-protein kinase Lyn (Homo sapiens) (UniProt P07948). The assay can be described thus: Inhibition of Lyn at 1 uM. Put shortly:
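Single-point screen within a 108-kinase selectivity panel. Each kinase was tested with inhibitor at 0.1 and 1.0 micromolar, and activity was recorded as percent inhibition.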

The target of assay [2] is Tyrosine-protein kinase HCK (Homo sapiens) (UniProt P08631). The assay can be described thus: Inhibition of Hck at 1 uM; values are per cent of control.
Assay [3] in a line: Inhibition of PKA at 1 uM; values are per cent of control.
The target of assay [4] is Insulin receptor (Homo sapiens) (UniProt P06213). The assay is described as follows: Inhibition of IR at 0.1 uM; values are per cent of control.
The target in assay [5] is Myosin light chain kinase, smooth muscle (Homo sapiens) (UniProt Q15746). The assay is described as follows: Inhibition of MLCK at 1 uM; values are per cent of control.
In assay [6] the target is Tyrosine-protein kinase Fyn (Homo sapiens) (UniProt P06241). The assay is described as follows: Inhibition of Fyn at 0.1 uM; values are per cent of control.
Assay [7] deals with Serine/threonine-protein kinase PLK2 (Homo sapiens) (UniProt Q9NYY3). The assay is described as follows: Inhibition of Snk at 0.1 uM; values are per cent of control.
The target in assay [8] is T1, Calcium/calmodulin-dependent protein kinase type IV (Homo sapiens) (UniProt Q16566).
T1 sequence (whole entry): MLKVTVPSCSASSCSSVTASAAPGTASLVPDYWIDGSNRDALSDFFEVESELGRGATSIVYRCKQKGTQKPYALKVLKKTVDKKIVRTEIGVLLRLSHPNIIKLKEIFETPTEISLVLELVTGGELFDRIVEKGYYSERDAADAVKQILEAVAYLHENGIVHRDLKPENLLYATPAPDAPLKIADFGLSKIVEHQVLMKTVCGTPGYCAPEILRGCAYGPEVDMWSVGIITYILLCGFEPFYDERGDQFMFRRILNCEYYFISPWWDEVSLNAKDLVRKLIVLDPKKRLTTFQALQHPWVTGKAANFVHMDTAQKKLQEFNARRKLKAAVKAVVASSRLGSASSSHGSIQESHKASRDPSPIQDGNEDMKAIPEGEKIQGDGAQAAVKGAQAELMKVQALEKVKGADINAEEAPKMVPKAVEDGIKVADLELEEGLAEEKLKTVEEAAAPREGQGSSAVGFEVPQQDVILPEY
The assay is described as follows: Inhibition of CaMK4 at 1 uM; values are per cent of control.

For assay [9], the target named is RAF proto-oncogene serine/threonine-protein kinase (Homo sapiens) (UniProt P04049). The assay can be described thus: Inhibition of c-RAF at 1 uM; values are per cent of control.
In assay [10] the target is T2, Ephrin type-B receptor 4 (Homo sapiens) (UniProt P54760).
T2 sequence (whole entry): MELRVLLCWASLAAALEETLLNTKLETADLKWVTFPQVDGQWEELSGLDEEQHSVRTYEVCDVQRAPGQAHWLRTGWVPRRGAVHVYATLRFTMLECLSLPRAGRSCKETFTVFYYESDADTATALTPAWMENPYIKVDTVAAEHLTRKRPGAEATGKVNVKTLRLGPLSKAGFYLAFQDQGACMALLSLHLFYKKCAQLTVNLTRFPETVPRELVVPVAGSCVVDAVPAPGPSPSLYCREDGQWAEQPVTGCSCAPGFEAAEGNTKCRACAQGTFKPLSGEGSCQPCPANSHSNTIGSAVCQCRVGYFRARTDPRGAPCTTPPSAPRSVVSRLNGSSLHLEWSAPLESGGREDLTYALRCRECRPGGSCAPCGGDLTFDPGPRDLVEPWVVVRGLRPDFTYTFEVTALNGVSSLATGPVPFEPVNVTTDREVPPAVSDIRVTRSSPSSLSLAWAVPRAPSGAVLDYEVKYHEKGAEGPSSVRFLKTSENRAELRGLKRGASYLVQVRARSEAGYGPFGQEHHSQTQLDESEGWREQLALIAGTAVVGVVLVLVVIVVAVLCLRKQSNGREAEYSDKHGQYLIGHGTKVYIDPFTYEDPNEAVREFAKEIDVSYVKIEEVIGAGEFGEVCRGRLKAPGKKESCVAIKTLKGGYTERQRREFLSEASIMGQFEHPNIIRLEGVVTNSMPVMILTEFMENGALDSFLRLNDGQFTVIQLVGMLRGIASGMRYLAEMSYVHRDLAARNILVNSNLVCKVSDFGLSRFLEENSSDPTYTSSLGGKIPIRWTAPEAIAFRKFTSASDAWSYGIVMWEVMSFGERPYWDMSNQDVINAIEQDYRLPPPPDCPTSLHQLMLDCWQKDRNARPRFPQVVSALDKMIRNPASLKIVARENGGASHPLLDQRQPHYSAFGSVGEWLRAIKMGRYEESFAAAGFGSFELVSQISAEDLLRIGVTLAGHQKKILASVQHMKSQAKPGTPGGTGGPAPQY
The assay is described as follows: Inhibition of EphB4 at 1 uM; values are per cent of control.

In assay [11] the target is T3, Activin receptor type-1B (Homo sapiens) (UniProt P36896).
T3 sequence (whole entry): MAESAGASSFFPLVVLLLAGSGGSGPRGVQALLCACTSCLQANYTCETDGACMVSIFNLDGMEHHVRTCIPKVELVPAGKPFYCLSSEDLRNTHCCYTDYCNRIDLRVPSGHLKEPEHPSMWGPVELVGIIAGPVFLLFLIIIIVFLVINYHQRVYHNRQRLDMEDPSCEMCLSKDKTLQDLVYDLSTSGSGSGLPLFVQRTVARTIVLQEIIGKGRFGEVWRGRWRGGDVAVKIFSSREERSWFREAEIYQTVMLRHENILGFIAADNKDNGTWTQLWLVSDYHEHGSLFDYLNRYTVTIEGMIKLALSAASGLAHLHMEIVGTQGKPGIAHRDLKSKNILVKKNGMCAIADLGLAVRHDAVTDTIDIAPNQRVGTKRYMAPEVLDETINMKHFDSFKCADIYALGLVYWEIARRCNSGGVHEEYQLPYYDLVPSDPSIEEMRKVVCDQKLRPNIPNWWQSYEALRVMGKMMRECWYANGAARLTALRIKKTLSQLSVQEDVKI
The assay is described as follows: Inhibition of ALK4 at 0.1 uM; values are per cent of control.

In assay [12] the target is Receptor-type tyrosine-protein kinase FLT3 (Homo sapiens) (UniProt P36888). The assay is described as follows: Inhibition of Flt3 at 0.1 uM; values are per cent of control.
Assay [13] concerns the target Ribosomal protein S6 kinase beta-1 (Homo sapiens) (UniProt P23443). The assay can be described thus: Inhibition of p70S6K at 0.1 uM; values are per cent of control.
Assay [14] deals with Mitogen-activated protein kinase 11 (Homo sapiens) (UniProt Q15759). The assay can be described thus: Inhibition of SAPK2b at 0.1 uM; values are per cent of control.

Insulin receptor (Homo sapiens), sequence (P06213 28-758 limits assumed): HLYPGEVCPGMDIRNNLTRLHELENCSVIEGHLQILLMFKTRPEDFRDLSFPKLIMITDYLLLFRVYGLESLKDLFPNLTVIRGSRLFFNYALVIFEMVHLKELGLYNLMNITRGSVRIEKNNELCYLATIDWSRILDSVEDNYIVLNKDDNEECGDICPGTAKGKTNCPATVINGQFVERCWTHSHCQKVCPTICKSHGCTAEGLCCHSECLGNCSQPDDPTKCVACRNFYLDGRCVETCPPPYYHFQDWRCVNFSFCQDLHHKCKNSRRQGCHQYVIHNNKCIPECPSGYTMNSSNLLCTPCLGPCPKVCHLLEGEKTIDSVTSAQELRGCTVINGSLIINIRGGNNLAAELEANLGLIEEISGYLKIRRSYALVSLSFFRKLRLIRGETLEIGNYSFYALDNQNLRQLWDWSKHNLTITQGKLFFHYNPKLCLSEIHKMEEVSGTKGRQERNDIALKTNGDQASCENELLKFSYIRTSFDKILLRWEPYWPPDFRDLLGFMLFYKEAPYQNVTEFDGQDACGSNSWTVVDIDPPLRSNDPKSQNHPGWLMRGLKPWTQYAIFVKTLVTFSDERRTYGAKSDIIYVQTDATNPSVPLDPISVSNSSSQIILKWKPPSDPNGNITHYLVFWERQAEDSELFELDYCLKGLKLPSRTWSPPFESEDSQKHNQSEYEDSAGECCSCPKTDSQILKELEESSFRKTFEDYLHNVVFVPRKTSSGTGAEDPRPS
Insulin receptor (Homo sapiens), sequence (P06213 763-1382 limits assumed): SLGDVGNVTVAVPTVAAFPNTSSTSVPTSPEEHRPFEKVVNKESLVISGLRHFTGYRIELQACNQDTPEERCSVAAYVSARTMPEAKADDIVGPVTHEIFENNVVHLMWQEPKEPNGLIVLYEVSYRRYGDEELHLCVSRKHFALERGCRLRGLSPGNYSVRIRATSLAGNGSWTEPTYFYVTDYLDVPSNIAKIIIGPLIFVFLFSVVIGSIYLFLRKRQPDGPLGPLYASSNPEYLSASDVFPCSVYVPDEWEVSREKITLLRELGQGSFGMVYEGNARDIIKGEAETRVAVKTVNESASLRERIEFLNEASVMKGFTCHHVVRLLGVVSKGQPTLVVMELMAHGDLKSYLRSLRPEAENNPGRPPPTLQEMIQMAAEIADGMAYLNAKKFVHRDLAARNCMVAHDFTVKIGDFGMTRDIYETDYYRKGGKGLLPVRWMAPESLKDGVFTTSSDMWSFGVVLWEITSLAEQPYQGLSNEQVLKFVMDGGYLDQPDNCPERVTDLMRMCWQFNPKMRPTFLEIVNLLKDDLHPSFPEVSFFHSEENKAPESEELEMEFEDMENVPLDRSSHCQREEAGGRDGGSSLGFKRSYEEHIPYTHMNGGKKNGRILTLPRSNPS
Ribosomal protein S6 kinase beta-1 (Homo sapiens), sequence (P23443 whole entry, looked up): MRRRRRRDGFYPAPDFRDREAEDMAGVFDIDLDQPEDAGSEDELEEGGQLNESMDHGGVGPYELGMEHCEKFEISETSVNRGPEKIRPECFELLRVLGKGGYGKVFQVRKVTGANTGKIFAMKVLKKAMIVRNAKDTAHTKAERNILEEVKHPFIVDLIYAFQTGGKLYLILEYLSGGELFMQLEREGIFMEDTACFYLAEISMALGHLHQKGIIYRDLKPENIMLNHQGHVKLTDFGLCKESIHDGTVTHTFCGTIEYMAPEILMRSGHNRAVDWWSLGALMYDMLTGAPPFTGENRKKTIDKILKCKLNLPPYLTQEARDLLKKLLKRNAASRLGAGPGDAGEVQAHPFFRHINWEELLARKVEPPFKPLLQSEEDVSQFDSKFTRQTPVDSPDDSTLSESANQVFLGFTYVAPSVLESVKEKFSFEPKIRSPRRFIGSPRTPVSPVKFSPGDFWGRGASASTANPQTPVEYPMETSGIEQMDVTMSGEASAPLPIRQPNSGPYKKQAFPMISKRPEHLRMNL
Tyrosine-protein kinase HCK (Homo sapiens), sequence (P08631 2-526 limits assumed): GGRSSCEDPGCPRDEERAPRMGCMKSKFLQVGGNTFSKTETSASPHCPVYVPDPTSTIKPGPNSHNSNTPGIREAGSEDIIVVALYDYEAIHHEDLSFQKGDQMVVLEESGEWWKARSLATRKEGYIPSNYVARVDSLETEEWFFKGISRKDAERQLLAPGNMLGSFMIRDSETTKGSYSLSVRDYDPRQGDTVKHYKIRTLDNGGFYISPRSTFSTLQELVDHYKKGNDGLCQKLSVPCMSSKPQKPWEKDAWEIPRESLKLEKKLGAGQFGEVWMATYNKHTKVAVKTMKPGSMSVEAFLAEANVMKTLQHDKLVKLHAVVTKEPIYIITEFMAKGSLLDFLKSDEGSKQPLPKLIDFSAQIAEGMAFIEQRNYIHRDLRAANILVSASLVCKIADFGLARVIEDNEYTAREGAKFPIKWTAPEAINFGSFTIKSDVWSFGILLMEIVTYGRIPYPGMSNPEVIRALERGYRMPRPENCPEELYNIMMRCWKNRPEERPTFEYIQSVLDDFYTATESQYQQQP
Tyrosine-protein kinase Fyn (Homo sapiens), sequence (P06241 2-537 limits assumed): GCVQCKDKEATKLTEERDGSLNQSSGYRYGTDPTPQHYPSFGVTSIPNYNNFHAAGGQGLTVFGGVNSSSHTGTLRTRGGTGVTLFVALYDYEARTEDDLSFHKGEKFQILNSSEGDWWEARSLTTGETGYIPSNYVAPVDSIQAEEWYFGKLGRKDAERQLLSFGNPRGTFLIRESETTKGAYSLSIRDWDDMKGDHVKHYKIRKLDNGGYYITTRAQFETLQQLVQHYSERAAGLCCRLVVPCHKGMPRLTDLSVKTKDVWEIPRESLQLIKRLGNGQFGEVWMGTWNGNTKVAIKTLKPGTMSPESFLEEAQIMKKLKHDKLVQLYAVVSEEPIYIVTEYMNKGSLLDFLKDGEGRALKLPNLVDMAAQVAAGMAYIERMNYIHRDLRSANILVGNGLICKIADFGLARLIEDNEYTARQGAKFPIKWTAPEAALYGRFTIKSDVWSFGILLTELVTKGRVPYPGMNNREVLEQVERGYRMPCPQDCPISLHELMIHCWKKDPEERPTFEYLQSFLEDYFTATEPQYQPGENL
Serine/threonine-protein kinase PLK2 (Homo sapiens), sequence (Q9NYY3 whole entry, looked up): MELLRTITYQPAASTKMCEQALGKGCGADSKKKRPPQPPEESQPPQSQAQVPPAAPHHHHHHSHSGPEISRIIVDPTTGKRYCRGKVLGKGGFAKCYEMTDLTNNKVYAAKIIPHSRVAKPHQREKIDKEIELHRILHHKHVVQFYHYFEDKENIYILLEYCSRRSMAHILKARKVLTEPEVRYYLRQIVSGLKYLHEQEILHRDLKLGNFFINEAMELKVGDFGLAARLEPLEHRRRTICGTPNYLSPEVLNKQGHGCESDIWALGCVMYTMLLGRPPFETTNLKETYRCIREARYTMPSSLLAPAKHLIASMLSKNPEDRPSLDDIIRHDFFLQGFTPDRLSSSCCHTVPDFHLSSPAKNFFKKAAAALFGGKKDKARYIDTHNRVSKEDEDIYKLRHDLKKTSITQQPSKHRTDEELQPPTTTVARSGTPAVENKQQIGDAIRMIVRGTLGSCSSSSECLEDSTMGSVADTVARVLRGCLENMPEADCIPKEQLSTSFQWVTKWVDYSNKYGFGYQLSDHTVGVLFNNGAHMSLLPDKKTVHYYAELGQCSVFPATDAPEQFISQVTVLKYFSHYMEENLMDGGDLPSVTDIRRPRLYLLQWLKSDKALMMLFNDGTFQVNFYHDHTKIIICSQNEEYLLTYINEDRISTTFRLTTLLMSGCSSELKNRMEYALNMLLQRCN
RAF proto-oncogene serine/threonine-protein kinase (Homo sapiens), sequence (P04049 whole entry): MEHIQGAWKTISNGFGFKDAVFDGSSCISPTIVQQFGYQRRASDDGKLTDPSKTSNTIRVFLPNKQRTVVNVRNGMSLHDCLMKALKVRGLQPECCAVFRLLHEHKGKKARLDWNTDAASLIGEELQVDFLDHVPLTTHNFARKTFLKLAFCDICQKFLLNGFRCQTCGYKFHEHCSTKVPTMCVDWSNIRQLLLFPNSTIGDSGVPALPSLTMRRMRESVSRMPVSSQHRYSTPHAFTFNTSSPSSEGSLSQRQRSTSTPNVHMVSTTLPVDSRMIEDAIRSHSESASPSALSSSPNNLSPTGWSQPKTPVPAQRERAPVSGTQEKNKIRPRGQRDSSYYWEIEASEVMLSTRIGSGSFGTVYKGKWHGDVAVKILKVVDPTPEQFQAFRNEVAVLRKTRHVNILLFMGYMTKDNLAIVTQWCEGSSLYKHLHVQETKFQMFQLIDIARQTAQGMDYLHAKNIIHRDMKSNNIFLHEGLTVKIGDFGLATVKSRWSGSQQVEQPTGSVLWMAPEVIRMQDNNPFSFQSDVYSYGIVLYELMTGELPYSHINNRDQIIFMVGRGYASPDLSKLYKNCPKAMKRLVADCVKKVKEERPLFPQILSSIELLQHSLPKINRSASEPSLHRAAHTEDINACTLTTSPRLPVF
Tyrosine-protein kinase Lyn (Homo sapiens), sequence (P07948 2-512 limits assumed): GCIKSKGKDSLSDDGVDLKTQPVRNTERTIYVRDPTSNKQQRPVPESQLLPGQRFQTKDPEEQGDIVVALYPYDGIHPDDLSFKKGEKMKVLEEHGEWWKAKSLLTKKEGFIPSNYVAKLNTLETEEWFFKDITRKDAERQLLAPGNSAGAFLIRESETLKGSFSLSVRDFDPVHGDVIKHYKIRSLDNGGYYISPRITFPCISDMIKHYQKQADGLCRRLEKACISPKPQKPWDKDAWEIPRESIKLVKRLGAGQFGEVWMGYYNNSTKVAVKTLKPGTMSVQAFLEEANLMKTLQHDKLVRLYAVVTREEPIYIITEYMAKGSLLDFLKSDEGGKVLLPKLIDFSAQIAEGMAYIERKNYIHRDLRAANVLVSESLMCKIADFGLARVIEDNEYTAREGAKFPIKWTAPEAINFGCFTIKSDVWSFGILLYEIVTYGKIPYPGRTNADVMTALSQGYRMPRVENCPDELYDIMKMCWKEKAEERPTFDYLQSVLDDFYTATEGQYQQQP

The term inhibition denotes the drop in the measured response relative to a control, in per cent. High values mean strong suppression, low ones little suppression. In assay [1], `Cc1ccc2cc(-c3n[nH]c4ccc(NC5CCNC5)cc34)[nH]c2c1` (stereo not drawn) showed an inhibition of 1%. Further, the residual activity in assay [2] was 0%; in assay [3], 6%; in assay [4] it was 93%; in assay [5], 44%; in assay [6] it was 1%; in [7], 90%. The residual activity in assay [8] turned out to be 28%; in assay [9], 90%; in [10], 62%; in [11], 124%; in assay [12], 24%; in [13], 33%. The residual activity in assay [14] worked out at 100%.

In turn, `Cc1ccc2cc(-c3n[nH]c4ccc(NC5CCN(Cc6ccccc6)CC5)cc34)[nH]c2c1` yielded an inhibition in [1] of 0%. The residual activity was found to be 7% in [2]; 5% in assay [3]; 93% in assay [4]; 63% in assay [5]; 30% in [6]; 78% in assay [7]. The residual activity in assay [8] worked out at 115%; in assay [9], 90%; in assay [10], 92%; in assay [11] it was 87%; in [12], 5%; in assay [13] it was 59%. The residual activity in assay [14] worked out at 100%.
